Measurements taken from ChEMBL document CHEMBL1156601, “Aminomethylpiperazines as selective urotensin antagonists” (Bioorg Med Chem Lett, 2008).

Key:
[1] = Displacement of [125I]hU-2 from human recombinant urotensin receptor expressed in HEK293 cells; type: cell-based
Summary of the method: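 Radioligand binding with [125I]hU-II on membranes of HEK293 cells stably expressing recombinant human UT receptor. Ki given as the mean of at least two determinations (SD <±0.3 log units).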

[2] = target: Kappa-type opioid receptor (Homo sapiens, UniProt P41145); assay: Agonist activity at human kappa opioid receptor expressed in CHO-K1 cells by [35S]GTPgamma binding assay; type: functional, cell-based
Summary of the method: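 Human κ-opioid receptor, membranes from BacMam-transduced CHO-K1 cells. Agonism read as [35S]GTPγS binding, detected by LEADseeker SPA. EC50 reported from a single run or as the mean of two runs (SD <±0.3 log units).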

[3] = Displacement of [125I]hU-2 from rat recombinant urotensin receptor expressed in HEK293 cells; type: cell-based
[4] = Antagonist activity at rat urotensin receptor in Sprague-Dawley rat thoracic aorta assessed as inhibition of urotensin-mediated contraction; type: functional
Summary of the method: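 Isolated rat aortic rings were contracted via UT, and the test agent's inhibition of that contraction was measured. The value is reported as a Kb, the mean of two determinations ± SEM.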

Rattus norvegicus = species on record: Rattus norvegicus; assay: Selectivity ratio of Kb for urotensin receptor in Sprague-Dawley rat thoracic aorta to Ki for rat recombinant urotensin receptor; type: tissue-based

Kappa-type opioid receptor, sequence (P41145 whole entry): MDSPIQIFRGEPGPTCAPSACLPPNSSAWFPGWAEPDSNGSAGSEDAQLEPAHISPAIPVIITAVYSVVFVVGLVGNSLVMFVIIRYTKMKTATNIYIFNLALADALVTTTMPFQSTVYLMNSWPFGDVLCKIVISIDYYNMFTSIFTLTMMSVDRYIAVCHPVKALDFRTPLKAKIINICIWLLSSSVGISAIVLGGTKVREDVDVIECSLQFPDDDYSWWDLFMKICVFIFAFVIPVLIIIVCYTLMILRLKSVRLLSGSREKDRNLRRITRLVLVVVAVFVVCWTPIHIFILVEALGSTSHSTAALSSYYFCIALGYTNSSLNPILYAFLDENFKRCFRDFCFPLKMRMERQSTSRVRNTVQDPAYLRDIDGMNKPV

| Compound | Ki [1] | EC50 [2] | Ki [3] | Kb [4] | Ratio (Rattus norvegicus) |
| --- | --- | --- | --- | --- | --- |
| O=C(Cn1c(=O)oc2ccccc21)N1CCN(c2ccccc2)CC1CN1CCCC1 (configuration not stated) | 130 nM | 400 nM | – | – | – |
| COc1cccc(S(=O)(=O)N2CCN(C(=O)CN(C)c3ccc(Cl)c(Cl)c3)C(CN3CCCC3)C2)c1 (configuration not stated) | 79 nM | 79 nM | – | – | – |
| CN(CC(=O)N1CCN(c2ccccc2)CC1CN1CCCC1)c1ccc(Cl)c(Cl)c1 (configuration not stated) | 250 nM | 1.3 nM | – | – | – |
| CN(CC(=O)N1CCN(c2ccc(F)c(F)c2)CC1CN1CCCC1)c1ccc(Cl)c(Cl)c1 (configuration not stated) | 100 nM | 6.3 nM | – | – | – |
| CN(CC(=O)N1CCN(c2cccc(Cl)c2)CC1CN1CCCC1)c1ccc(Cl)c(Cl)c1 (configuration not stated) | 63 nM | 4 nM | – | – | – |
| COc1cccc(N2CCN(C(=O)CN(C)c3ccc(Cl)c(Cl)c3)C(CN3CCCC3)C2)c1 (configuration not stated) | 50 nM | 3.2 nM | – | – | – |
| CN(CC(=O)N1CCN(S(C)(=O)=O)CC1CN1CCCC1)c1ccc(Cl)c(Cl)c1 (configuration not stated) | 100 nM | 3 nM | – | – | – |
| CN(CC(=O)N1CCN(C(=O)c2cccc(Cl)c2)CC1CN1CCCC1)c1ccc(Cl)c(Cl)c1 (configuration not stated) | 130 nM | > 10000 nM | – | – | – |
| CC(=O)Nc1ccc(S(=O)(=O)N2CCN(C(=O)Cn3c(=O)oc4ccc(Cl)cc43)C(CN3CCCC3)C2)cc1 (configuration not stated) | 2.5 nM | 1300 nM | 4 nM | 13.1 nM | 3.3 |
| O=C(Cn1c(=O)oc2ccc(Cl)cc21)N1CCN(S(=O)(=O)c2ccccc2)CC1CN1CCCC1 (configuration not stated) | 20 nM | 790 nM | – | – | – |
| CN(CC(=O)N1CCN(C(=O)c2ccccc2)CC1CN1CCCC1)c1ccc(Cl)c(Cl)c1 (configuration not stated) | 200 nM | 7900 nM | – | – | – |
| CN(CC(=O)N1CCN(S(=O)(=O)c2ccc(F)c(F)c2)CC1CN1CCCC1)c1ccc(Cl)c(Cl)c1 (configuration not stated) | 130 nM | 400 nM | – | – | – |
| O=C(O)c1ccc(S(=O)(=O)N2CCN(C(=O)Cn3c(=O)oc4ccc(Cl)cc43)C(CN3CCCC3)C2)cc1 (configuration not stated) | 25 nM | 2000 nM | 32 nM | 81.8 nM | 2.6 |
| COc1ccc(S(=O)(=O)N2CCN(C(=O)Cn3c(=O)oc4ccc(Cl)cc43)C(CN3CCCC3)C2)cc1OC (configuration not stated) | 13 nM | 320 nM | – | – | – |
| COc1cccc(S(=O)(=O)N2CCN(C(=O)Cn3c(=O)oc4ccc(Cl)cc43)C(CN3CCCC3)C2)c1 (configuration not stated) | 25 nM | 320 nM | – | – | – |
| CN(CC(=O)N1CCCCC1CN1CCCC1)c1ccc(Cl)c(Cl)c1 (configuration not stated) | 500 nM | 3 nM | – | – | – |
| O=C(Cn1c(=O)oc2ccc(Cl)cc21)N1CCN(S(=O)(=O)c2ccccc2Br)CC1CN1CCCC1 (configuration not stated) | 8 nM | 2000 nM | – | 52.8 nM | – |
| COc1ccc(C(=O)N2CCN(C(=O)CN(C)c3ccc(Cl)c(Cl)c3)C(CN3CCCC3)C2)cc1OC (configuration not stated) | 400 nM | > 10000 nM | – | – | – |

| Compound | Ki [1] | EC50 [2] | Ki [3] | Kb [4] | Ratio (Rattus norvegicus) |
| --- | --- | --- | --- | --- | --- |
| CN(CC(=O)N1CCN(C(=O)Nc2ccccc2)CC1CN1CCCC1)c1ccc(Cl)c(Cl)c1 (configuration not stated) | 790 nM | 4000 nM | – | – | – |
| CN(CC(=O)N1CCN(S(=O)(=O)c2ccccc2)CC1CN1CCCC1)c1ccc(Cl)c(Cl)c1 (configuration not stated) | 20 nM | 250 nM | – | – | – |
| CN(CC(=O)N1CCN(C(=O)c2ccc(C#N)cc2)CC1CN1CCCC1)c1ccc(Cl)c(Cl)c1 (configuration not stated) | 1300 nM | 3200 nM | – | – | – |
| COc1ccc(S(=O)(=O)N2CCN(C(=O)Cn3c(=O)oc4ccc(Cl)cc43)C(CN3CCCC3)C2)cc1 (configuration not stated) | 25 nM | 2000 nM | – | – | – |
| N#Cc1cccc(S(=O)(=O)N2CCN(C(=O)Cn3c(=O)oc4ccc(Cl)cc43)C(CN3CCCC3)C2)c1 (configuration not stated) | 10 nM | 630 nM | – | – | – |
| O=C(Cn1c(C(F)(F)F)nc2ccccc21)N1CCN(c2ccccc2)CC1CN1CCCC1 (configuration not stated) | 79 nM | – | – | – | – |
| O=C(Cn1c(=O)oc2ccccc21)N1CCN(S(=O)(=O)c2ccccc2)CC1CN1CCCC1 (configuration not stated) | 500 nM | 1000 nM | – | – | – |
| O=C(Cn1c(=O)oc2ccc(Cl)cc21)N1CCN(S(=O)(=O)c2cccc(C(F)(F)F)c2)CC1CN1CCCC1 (configuration not stated) | 50 nM | 2000 nM | – | – | – |
| O=C(Cn1c(=O)oc2ccc(Cl)cc21)N1CCN(S(=O)(=O)c2cc(C(F)(F)F)ccc2Cl)CC1CN1CCCC1 (configuration not stated) | 13 nM | 1000 nM | – | – | – |
| CN(CC(=O)N1CCN(C(=O)c2ccncc2)CC1CN1CCCC1)c1ccc(Cl)c(Cl)c1 (configuration not stated) | 100 nM | 630 nM | – | – | – |
| O=C(O)c1ccc(S(=O)(=O)N2CCN(C(=O)Cn3c(=O)oc4ccc(Cl)cc43)C(CN3CCCC3)C2)cc1O (configuration not stated) | 13 nM | 7900 nM | 8 nM | 10 nM | 1.3 |
| CN(CC(=O)N1CCN(S(=O)(=O)c2cccc(Cl)c2)CC1CN1CCCC1)c1ccc(Cl)c(Cl)c1 (configuration not stated) | 160 nM | 200 nM | – | – | – |
| COc1ccc(Br)cc1S(=O)(=O)N1CCN(C(=O)Cn2c(=O)oc3ccc(Cl)cc32)C(CN2CCCC2)C1 (configuration not stated) | 130 nM | 790 nM | – | – | – |
| CN(CC(=O)N1CCN(S(=O)(=O)c2ccc(Cl)cc2)CC1CN1CCCC1)c1ccc(Cl)c(Cl)c1 (configuration not stated) | 100 nM | 790 nM | – | – | – |
| O=C(Cc1cccc2ccccc12)N1CCN(c2ccccc2)CC1CN1CCCC1 (configuration not stated) | 320 nM | 1.6 nM | – | – | – |
| COc1ccc(S(=O)(=O)N2CCN(C(=O)Cn3c(=O)oc4ccc(Cl)cc43)C(CN3CCCC3)C2)c(Br)c1OC (configuration not stated) | 1.6 nM | 1300 nM | 10 nM | 14.2 nM | 1.4 |
| O=C(Cc1csc2ccc(Cl)cc12)N1CCN(c2ccccc2)CC1CN1CCCC1 (configuration not stated) | 63 nM | 2 nM | – | – | – |
